Data taken from ChEMBL document CHEMBL2412970, “Synthesis and anticancer activity of 2,4-disubstituted furo[3,2-b]indole derivatives” (Eur J Med Chem, 2013).
Active and inactive are the calls of the source. No cut-off for these calls is given here.

What was measured:
[1] = test system: A498; assay: Cytotoxicity against human A498 cells assessed as cell shrinkage at 0.5 uM after 24 hrs by phase contrast microscopy; type: functional, cell-based
Procedure, shortened: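 A498 cells were plated at 5 × 10⁵ per well and exposed to 0.5 µM for 24 h. Cell rounding and shrinkage were scored by microscopy against untreated control cells.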

[2] = test system: CAKI-1; assay: Cytotoxicity against human Caki1 cells after 48 hrs by sulforhodamine B assay; type: functional; details: CAKI-1, 48 h
[3] = test system: SN12C; assay: Cytotoxicity against human SN12C cells after 48 hrs by sulforhodamine B assay; type: functional
[4] = test system: A498; assay: Cytotoxicity against human A498 cells after 48 hrs by sulforhodamine B assay; type: functional; details: A498, 48 h
[5] = test system: SNB-75; assay: Cytotoxicity against human SNB75 cells after 48 hrs by sulforhodamine B assay; type: functional; details: SNB-75, 48 h
[6] = test system: SK-MEL-5; assay: Cytotoxicity against human SK-MEL-5 cells after 48 hrs by sulforhodamine B assay; type: functional; details: SK-MEL-5, 48 h
[7] = test system: COLO 205; assay: Cytotoxicity against human COLO205 cells after 48 hrs by MTT assay; type: functional, cell-based; details: COLO 205, 48 h
Procedure, shortened: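 Cells were treated with a range of concentrations for 48 h. Viability was read by MTT: formazan was dissolved in DMSO and absorbance read at 570 nm. Untreated or 0.1% DMSO cells served as control. Data are mean from three independent experiments. HL-60, H460 and COLO 205 were kept in RPMI-1640 with 10% FBS and penicillin/streptomycin.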

[8] = test system: HT-29; assay: Cytotoxicity against human HT-29 cells after 48 hrs by sulforhodamine B assay; type: functional; details: HT-29, 48 h
[9] = test system: SR; assay: Cytotoxicity against human SR cells after 48 hrs by sulforhodamine B assay; type: functional
[10] = test system: A498; assay: Cell cycle arrest in human A498 cells assessed as accumulation at S phase at 0.5 uM after 48 hrs by propidium iodide staining-based flow cytometry (reference value: 15.92 +/- 0.03%); type: functional
[11] = test system: A498; assay: Antitumor activity against human A498 cells xenografted in BALB/cAnN.Cg-Foxn1nu/CrlNarl nude mouse assessed as suppression of tumor growth at 60 mg/kg/day, ip qd administered 5 times a week for 28 days measured every 7 days relative to control; type: functional; details: route intraperitoneal, read-out: TGI
Procedure, shortened: (§1)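 Male nude mice (18–20 g, 4–6 weeks) were inoculated subcutaneously with A498 cells, 2 × 10⁶ per mouse in 0.1 mL PBS. Once tumors reached 100 mm³, mice were randomized and given ip doses of 30 or 60 mg/kg, 5 times per week for 4 weeks. Body weight and tumor size were recorded every 7 days over 28 days. Volume = 1/2 ([…]).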

[12] = test system: PC-3; assay: Cytotoxicity against human PC3 cells after 48 hrs by sulforhodamine B assay; type: functional; details: PC-3, 48 h
[13] = test system: LOX IMVI; assay: Cytotoxicity against human LOXIMVI cells after 48 hrs by sulforhodamine B assay; type: functional
[14] = test system: A498; assay: Cell cycle arrest in human A498 cells assessed as accumulation at G2/M phase at 0.5 uM after 24 hrs by propidium iodide staining-based flow cytometry (reference value: 5.39 +/- 0.01%); type: functional
[15] = test system: Mus musculus; assay: Toxicity in BALB/cAnN.Cg-Foxn1nu/CrlNarl nude mouse assessed as change in body weight at 30 to 60 mg/kg/day, ip qd administered 5 times a week for 28 days measured every 7 days; type: organism-based; set-up: route intraperitoneal; details: in vivo
Procedure, shortened: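 Male nude mice, 18–20 g, 4–6 weeks old, carried subcutaneous A498 xenografts (2 × 10⁶ cells in 0.1 mL PBS). Once nodules reached 100 mm³, mice were randomized, eight per group. They received ip 30 or 60 mg/kg 5 times weekly for 4 weeks, with body weight and tumor size recorded every 7 days over 28 days.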

[16] = test system: A498; assay: Cell cycle arrest in human A498 cells assessed as accumulation at sub-G1 phase at 0.5 uM by propidium iodide staining-based flow cytometry; type: functional; details: TDE = time-dependent effect
[17] = test system: SF-268; assay: Cytotoxicity against human SF268 cells after 48 hrs by sulforhodamine B assay; type: functional; details: SF-268, 48 h
[18] = test system: A498; assay: Antitumor activity against human A498 cells xenografted in BALB/cAnN.Cg-Foxn1nu/CrlNarl nude mouse assessed as suppression of tumor growth at 30 to 60 mg/kg/day, ip qd; type: functional, organism-based; details: TDE = time-dependent effect; procedure, shortened: as §1
[19] = test system: SW-620; assay: Cytotoxicity against human SW620 cells after 48 hrs by sulforhodamine B assay; type: functional; details: SW-620, 48 h
[20] = test system: HCT-116; assay: Cytotoxicity against human HCT116 cells after 48 hrs by sulforhodamine B assay; type: functional; details: HCT-116, 48 h
[21] = test system: UO-31; assay: Cytotoxicity against human UO31 cells after 48 hrs by sulforhodamine B assay; type: functional; details: UO-31, 48 h
[22] = test system: U-251; assay: Cytotoxicity against human U251 cells after 48 hrs by sulforhodamine B assay; type: functional; details: U-251, 48 h
[23] = test system: A498; assay: Cytotoxicity against human A498 cells assessed as reduction in cell viability at 0.5 uM after 48 hrs by MTT assay relative to control; type: functional
[24] = test system: A498; assay: Cell cycle arrest in human A498 cells assessed as accumulation at G2/M phase at 0.5 uM after 48 hrs by propidium iodide staining-based flow cytometry (reference value: 5.39 +/- 0.01%); type: functional
[25] = test system: SF-295; assay: Cytotoxicity against human SF295 cells after 48 hrs by sulforhodamine B assay; type: functional; details: SF-295, 48 h
[26] = test system: DU-145; assay: Cytotoxicity against human DU145 cells after 48 hrs by sulforhodamine B assay; type: functional; details: DU-145, 48 h
[27] = test system: T47D; assay: Cytotoxicity against human T47D cells after 48 hrs by sulforhodamine B assay; type: functional
[28] = test system: A498; assay: Cytotoxicity against human A498 cells assessed as reduction in cell viability at 0.25 uM after 48 hrs by MTT assay relative to control; type: functional
[29] = test system: UACC-257; assay: Cytotoxicity against human UACC257 cells after 48 hrs by sulforhodamine B assay; type: functional; details: UACC-257, 48 h
[30] = read-out: pLC50 (the source's name) (converted)

With `OCc1ccc(Cn2c3ccccc3c3oc(CO)cc32)o1` the Activity [1] was “Active”, the GI50 [2] was 51.3 µM and the CC50 [2, 30] was greater than 100 µM. For the same compound, the TGI ([2]; read-out: pTGI) was greater than 100 µM, the GI50 [3] was greater than 100 µM and the CC50 [3, 30] was greater than 100 µM. For the same compound, the TGI ([3]; read-out: pTGI) was greater than 100 µM, the GI50 [4] was 0.141 µM and the CC50 ([4]; read-out: pLC50 (converted)) was 0.661 µM. For the same compound, the TGI ([4]; read-out: pTGI (converted)) was 0.302 µM, the GI50 [5] was 46.8 µM and the CC50 [5, 30] was greater than 100 µM. For the same compound, the TGI ([5]; read-out: pTGI) was greater than 100 µM, the GI50 [6] was greater than 100 µM and the CC50 [6, 30] was greater than 100 µM. For the same compound, the TGI ([6]; read-out: pTGI) was greater than 100 µM, the IC50 [7] was 31.1 µM and the GI50 [8] was 41.7 µM. For the same compound, the CC50 [8, 30] was greater than 100 µM, the TGI ([8]; read-out: pTGI) was greater than 100 µM and the GI50 [9] was 89.1 µM. For the same compound, the CC50 [9, 30] was greater than 100 µM, the TGI ([9]; read-out: pTGI) was greater than 100 µM and the Activity [10] was 10.64%. The inhibition in vivo at 60 mg/kg/day [11] was 80%, the GI50 [12] was 55 µM and the CC50 [12, 30] was greater than 100 µM. It also gave a TGI ([12]; read-out: pTGI) greater than 100 µM, a GI50 [13] of 66.1 µM and a CC50 [13, 30] greater than 100 µM. For the same compound, the TGI ([13]; read-out: pTGI) was greater than 100 µM, the Activity [14] was 11.37% and the Activity [15] was “Non-toxic”. The Activity [16] was “tde”, the GI50 [17] was 97.7 µM and the CC50 [17, 30] was greater than 100 µM. For the same compound, the TGI ([17]; read-out: pTGI) was greater than 100 µM, the Activity [18] was “tde” and the GI50 [19] was greater than 100 µM. It also gave a CC50 [19, 30] greater than 100 µM, a TGI ([19]; read-out: pTGI) greater than 100 µM and a GI50 [20] of 0.912 µM. It also gave a CC50 [20, 30] greater than 100 µM, a TGI ([20]; read-out: pTGI) greater than 100 µM and a GI50 [21] of 50.1 µM. It also gave a CC50 [21, 30] greater than 100 µM, a TGI ([21]; read-out: pTGI) greater than 100 µM and a GI50 [22] of 30.9 µM. The CC50 [22, 30] was greater than 100 µM, the TGI ([22]; read-out: pTGI) was greater than 100 µM and the Activity [23] was 37.5%. It also gave an Activity [24] of 18.09%, a GI50 [25] of 26.9 µM and a CC50 [25, 30] greater than 100 µM. For the same compound, the TGI ([25]; read-out: pTGI) was greater than 100 µM, the GI50 [26] was greater than 100 µM and the CC50 [26, 30] was greater than 100 µM. It also gave a TGI ([26]; read-out: pTGI) greater than 100 µM, a GI50 [27] of 1.62 µM and a CC50 [27, 30] greater than 100 µM. The TGI ([27]; read-out: pTGI) was greater than 100 µM, the Activity [28] was 39.5% and the GI50 [29] was 1.45 µM. The CC50 [29, 30] was greater than 100 µM and the TGI ([29]; read-out: pTGI (converted)) was 4.37 µM.
